21 compounds from ChEMBL document CHEMBL1132468, “5-(Tryptophyl)amino-1,3-dioxoperhydropyrido[1,2-c]pyrimidine-based potent and selective CCK(1) receptor antagonists: structural modifications at the tryptophan domain” (J Med Chem, 1999) can be followed below.

pIC50: −log10 of the molar value. Some results are limits rather than exact numbers.

Usually pIC50 stands for the IC50 on a negative log10 scale, so that one unit is a factor of ten.

The target in experiment [1] is T1, Gastrin/cholecystokinin type B receptor (Rattus norvegicus, UniProt P30553).
T1 sequence (P30553 whole entry): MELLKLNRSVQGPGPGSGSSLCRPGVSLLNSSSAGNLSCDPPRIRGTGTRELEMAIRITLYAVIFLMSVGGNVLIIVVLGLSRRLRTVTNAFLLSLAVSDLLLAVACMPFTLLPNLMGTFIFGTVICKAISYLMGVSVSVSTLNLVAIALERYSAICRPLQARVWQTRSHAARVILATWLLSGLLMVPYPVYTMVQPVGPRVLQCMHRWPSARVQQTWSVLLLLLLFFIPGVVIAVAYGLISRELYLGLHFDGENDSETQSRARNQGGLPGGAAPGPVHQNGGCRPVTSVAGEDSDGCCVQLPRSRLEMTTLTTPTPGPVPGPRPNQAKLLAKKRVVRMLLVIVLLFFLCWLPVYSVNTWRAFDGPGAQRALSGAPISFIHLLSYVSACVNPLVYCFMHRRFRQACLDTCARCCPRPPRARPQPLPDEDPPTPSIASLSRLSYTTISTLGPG
Kind of experiment: Binding affinity by competitive inhibition of the radioligand [3H]pCCK-8 at Cholecystokinin type B receptor from rat cerebral cortex membrane. It counts as tissue-based.

Experiment [2] deals with T2, Cholecystokinin receptor type A (Rattus norvegicus, UniProt P30551).
T2 sequence (P30551 whole entry): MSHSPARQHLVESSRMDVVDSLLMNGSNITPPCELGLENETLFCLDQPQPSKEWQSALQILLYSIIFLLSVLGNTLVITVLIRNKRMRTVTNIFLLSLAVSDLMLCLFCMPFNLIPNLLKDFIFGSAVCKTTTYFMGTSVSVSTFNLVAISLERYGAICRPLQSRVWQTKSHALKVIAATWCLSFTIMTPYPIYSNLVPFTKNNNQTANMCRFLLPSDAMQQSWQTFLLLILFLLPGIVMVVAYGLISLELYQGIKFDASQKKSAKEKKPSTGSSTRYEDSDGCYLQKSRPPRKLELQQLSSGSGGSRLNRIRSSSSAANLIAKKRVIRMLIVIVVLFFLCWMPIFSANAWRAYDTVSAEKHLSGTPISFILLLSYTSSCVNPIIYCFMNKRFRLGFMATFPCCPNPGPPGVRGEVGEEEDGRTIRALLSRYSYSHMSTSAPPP
Nature of the experiment: Binding affinity by competitive inhibition of the radioligand [3H]pCCK-8 at Cholecystokinin type A receptor from rat pancreas. A digest of the protocol:
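Rat pancreas homogenized in Pipes HCl pH 6.5 with 30 mM MgCl2, centrifuged twice at 50000g, 4 °C. Membranes (0.2 mg protein/tube) incubated with 0.5 nM [3H]pCCK-8 plus bacitracin and soybean trypsin inhibitor (0.2 mg/mL each) for 120 min at 25 °C. Ki from displacement curves by Cheng–Prusoff. Seven concentrations in triplicate, at least three experiments.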

Experiment [3] deals with Rattus norvegicus. Nature of the experiment: Compound (CCK1 antagonist) was administered orally for the effect of increase in plasma lipase activity induced by caerulein in rat at the dose of 1 mg/kg. Type of experiment: functional. The note with it: route oral. The gist of the method: (§1)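 Caerulein pancreatitis in fasted (24 h) male Wistar rats (190–210 g): four hourly sc injections of 10 µg/kg. Antagonist dosed orally (0.25 mL/100 g; 0.1 or 1 mg/kg) 60 min before the first caerulein injection. Plasma drawn 3 h after the final injection. Amylase and lipase activities read with commercial kits, in IU/mL. Comparisons by ANOVA plus Scheffé's test against caerulein.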

Experiment [4] relates to Rattus norvegicus. Kind of experiment: Compound (CCK1 antagonist) was administered orally for the effect of increase in plasma amylase activity induced by caerulein in rat at the dose of 1 mg/kg. The conditions noted are these: route oral. Type of experiment: functional. A digest of the protocol:
as §1

The subject of experiment [5] is Rattus norvegicus. Kind of experiment: Compound (CCK1 antagonist) was administered intraperitoneally for the effect of increase in plasma amylase activity induced by caerulein in rat at the dose of 0.1 mg/kg. Type of experiment: functional. The conditions noted are these: route intraperitoneal. A digest of the protocol:
(§2)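 Male Wistar rats (190–210 g), fasted 24 h, given four sc caerulein injections (10 µg/kg) at hourly intervals. Antagonist given ip (0.25 mL/100 g; 0.1 or 1 mg/kg) 30 min before the first caerulein dose. Blood taken 3 h after the last injection. Plasma amylase and lipase measured by commercial kits, in IU/mL. Statistics by ANOVA with Scheffé's test against caerulein alone.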

In experiment [6] the test system is Rattus norvegicus. Nature of the experiment: Compound (CCK1 antagonist) was administered orally for the effect of increase in plasma amylase activity induced by caerulein in rat at the dose of 0.1 mg/kg. The conditions noted are these: route oral. Type of experiment: functional. The gist of the method:
as §1

In experiment [7] the test system is Rattus norvegicus. Kind of experiment: Compound (CCK1 antagonist) was administered intraperitoneally for the effect of increase in plasma amylase activity induced by caerulein in rat at the dose of 1 mg/kg. It counts as functional. The note with it: route intraperitoneal. The gist of the method:
as §2

Experiment [8] deals with Rattus norvegicus. Nature of the experiment: Compound (CCK1 antagonist) was administered intraperitoneally for the effect of increase in plasma lipase activity induced by caerulein in rat at the dose of 0.1 mg/kg. It counts as functional. The note with it: route intraperitoneal. The gist of the method:
as §2

Experiment [9] concerns Rattus norvegicus. Nature of the experiment: Compound (CCK1 antagonist) was administered orally for the effect of increase in plasma lipase activity induced by caerulein in rat at the dose of 0.1 mg/kg. It counts as functional. The conditions noted are these: route oral. The gist of the method: as §1
The subject of experiment [10] is Rattus norvegicus. Kind of experiment: Compound (CCK1 antagonist) was administered intraperitoneally for the effect of increase in plasma lipase activity induced by caerulein in rat at the dose of 1 mg/kg. Type of experiment: functional. The note with it: route intraperitoneal. A digest of the protocol:
as §2

Turning to `CC(C)(C)OC(=O)N[C@H](CN[C@@H]1CCCN2C(=O)N(Cc3ccccc3)C(=O)C[C@H]12)Cc1c[nH]c2ccccc12`, the values for the pIC50 in experiment [1] and in experiment [2] were less than 5.00 and less than 6.00, respectively.

`CC(C)(C)OC(=O)N[C@@H](Cc1ccccc1)C(=O)N[C@@H]1CCCN2C(=O)N(Cc3ccccc3)C(=O)C[C@H]12`: the figures for the pIC50 in [1] and in experiment [2] were less than 5.00 and 7.18, respectively.

With `N#C[C@@H](N[C@@H]1CCCN2C(=O)N(Cc3ccccc3)C(=O)C[C@H]12)[C@H](Cc1c[nH]c2ccccc12)NC(=O)OCc1ccccc1`, the pIC50 in experiment [1] is less than 5.00; in experiment [2] it was less than 6.00.

For `CC(C)(C)OC(=O)N[C@@H](Cc1c[nH]c2ccccc12)[C@H](C#N)N[C@@H]1CCCN2C(=O)N(Cc3ccccc3)C(=O)CC12` (single isomer, unassigned), the pIC50 in [1] is less than 5.00; in [2], 8.11.

`CC(C)(C)OC(=O)N[C@](C)(Cc1c[nH]c2ccccc12)C(=O)N[C@@H]1CCCN2C(=O)N(Cc3ccccc3)C(=O)C[C@@H]12.CC(C)(C)OC(=O)N[C@](C)(Cc1c[nH]c2ccccc12)C(=O)N[C@H]1CCCN2C(=O)N(Cc3ccccc3)C(=O)C[C@H]12` gave a pIC50 in [1] of less than 5.00.

Take `CC(C)(C)OC(=O)N[C@@](C)(Cc1c[nH]c2ccccc12)C(=O)N[C@@H]1CCCN2C(=O)N(Cc3ccccc3)C(=O)C[C@@H]12.CC(C)(C)OC(=O)N[C@@](C)(Cc1c[nH]c2ccccc12)C(=O)N[C@H]1CCCN2C(=O)N(Cc3ccccc3)C(=O)C[C@H]12` (single isomer, unassigned): the pIC50 was less than 5.00 in experiment [1] and 7.37 in experiment [2].

Take `O=C(N[C@@H](Cc1c[nH]c2ccccc12)C(=O)N[C@H]1CCCN2C(=O)N(Cc3ccccc3)C(=O)CC12)OC1C2CC3CC(C2)CC1C3` (single isomer, unassigned): the pIC50 was 5.46 in [1] and 6.47 in [2].

On to `CC(C)(C)OC(=O)N[C@@H](Cc1c[nH]c2ccccc12)[C@@H](C#N)N[C@@H]1CCCN2C(=O)N(Cc3ccccc3)C(=O)CC12` (single isomer, unassigned), for which the pIC50 in [1] was less than 5.00; in experiment [2] it was 7.49.

On to `CN1C(=O)[C@@H](NC(=O)c2cc3ccccc3[nH]2)N=C(c2ccccc2)c2ccccc21` [DEVAZEPIDE], for which the “Increase in plasma lipase” value in the experiment on Rattus norvegicus [3] was 57 IU ml-1; with Rattus norvegicus [8], 125 IU ml-1; in the experiment with Rattus norvegicus [9], 871 IU ml-1; in the experiment with Rattus norvegicus [10] it was 26 IU ml-1. Further, the “Increase in plasma amylase” value worked out at 4578 IU ml-1 in the experiment with Rattus norvegicus [4], 8793 IU ml-1 with Rattus norvegicus [5], 7733 IU ml-1 in the experiment with Rattus norvegicus [6] and 3650 IU ml-1 in the experiment on Rattus norvegicus [7].

`CC(C)(C)NC(=O)N[C@@H](Cc1c[nH]c2ccccc12)C(=O)N[C@@H]1CCCN2C(=O)N(Cc3ccccc3)C(=O)CC12` (single isomer, unassigned): the “Increase in plasma lipase” value with Rattus norvegicus [3] stood at 1062 IU ml-1; in the experiment on Rattus norvegicus [8], 1667 IU ml-1; in the experiment on Rattus norvegicus [9], 2200 IU ml-1; in the experiment with Rattus norvegicus [10], 36 IU ml-1. Moreover, the “Increase in plasma amylase” value amounted to 19967 IU ml-1 with Rattus norvegicus [4], 27103 IU ml-1 in the experiment on Rattus norvegicus [5], 28939 IU ml-1 in the experiment on Rattus norvegicus [6] and 5326 IU ml-1 in the experiment on Rattus norvegicus [7]. Further, the pIC50 in experiment [1] is less than 5.00; in experiment [2], 9.04.

In the case of `CC(C)(C)OC(=O)N[C@@H](Cc1c[nH]c2ccccc12)C(=O)N[C@@H]1CCCN2C(=O)N(Cc3ccccc3)C(=O)CC12` (single isomer, unassigned) [IQM-95333], the “Increase in plasma lipase” value in the experiment with Rattus norvegicus [3] worked out at 1948 IU ml-1; with Rattus norvegicus [8], 1943 IU ml-1; in the experiment on Rattus norvegicus [9] it was 2837 IU ml-1; with Rattus norvegicus [10], 112 IU ml-1. The “Increase in plasma amylase” value with Rattus norvegicus [4] stood at 31205 IU ml-1; with Rattus norvegicus [5], 35985 IU ml-1; in the experiment on Rattus norvegicus [6] it was 37753 IU ml-1; with Rattus norvegicus [7], 2721 IU ml-1. For the same compound, the negative logarithm of the IC50 (pIC50) was less than 5.00 in [1] and 8.80 in experiment [2].

Regarding `CC(C)(C)OC(=O)N[C@@H](Cc1c[nH]c2ccccc12)C(=O)N[C@H]1CCCN2C(=O)N(Cc3ccccc3)C(=O)C[C@@H]12`, the values for the pIC50 in experiment [1] and in [2] were 5.21 and 7.64, respectively.

On to `O=C(Cc1c[nH]c2ccccc12)N[C@H]1CCCN2C(=O)N(Cc3ccccc3)C(=O)C[C@@H]12.O=C(N[C@@H]1CCCN2C(=O)N(Cc3ccccc3)C(=O)C[C@H]12)c1c[nH]c2ccccc12`, for which the pIC50 in [1] is less than 5.00; in experiment [2], less than 6.00.

Consider `N[C@@H](Cc1c[nH]c2ccccc12)C(=O)N[C@@H]1CCCN2C(=O)N(Cc3ccccc3)C(=O)C[C@H]12`, for which the figures for the pIC50 in experiment [1] and in experiment [2] were less than 5.00 and less than 6.00, respectively.

As for `N[C@@H](Cc1c[nH]c2ccccc12)C(=O)N[C@H]1CCCN2C(=O)N(Cc3ccccc3)C(=O)C[C@@H]12`, the pIC50 is less than 5.00 in experiment [1] and less than 6.00 in [2].

Take `CC(C)(C)OC(=O)N1Cc2[nH]c3ccccc3c2CC1C(=O)N[C@H]1CCCN2C(=O)N(Cc3ccccc3)C(=O)C[C@@H]12` (stereo not given in full): the negative-log IC50 (pIC50) in experiment [1] is less than 5.00; in [2], less than 6.00.

As to `CC(C)(C)CC(=O)N[C@@H](Cc1c[nH]c2ccccc12)C(=O)N[C@@H]1CCCN2C(=O)N(Cc3ccccc3)C(=O)CC12` (single isomer, unassigned), the “Increase in plasma lipase” value in the experiment with Rattus norvegicus [3] was 3375 IU ml-1; with Rattus norvegicus [8], 2956 IU ml-1; in the experiment with Rattus norvegicus [9], 3089 IU ml-1; with Rattus norvegicus [10], 1140 IU ml-1. Besides, the “Increase in plasma amylase” value was determined as 46591 IU ml-1 in the experiment with Rattus norvegicus [4], 61102 IU ml-1 with Rattus norvegicus [5], 51420 IU ml-1 in the experiment on Rattus norvegicus [6] and 28015 IU ml-1 with Rattus norvegicus [7]. For the same compound, the pIC50 in experiment [1] was less than 5.00; in experiment [2] it was 8.35.

On to `O=C(N[C@@H]1CCCN2C(=O)N(Cc3ccccc3)C(=O)C[C@@H]12)c1cc2ccccc2[nH]1.O=C(N[C@H]1CCCN2C(=O)N(Cc3ccccc3)C(=O)C[C@H]12)c1cc2ccccc2[nH]1`, for which the pIC50 in [1] is less than 5.00; in experiment [2], less than 6.00.

Turning to `O=C(N[C@H]1CCCN2C(=O)N(Cc3ccccc3)C(=O)C[C@@H]12)[C@H](Cc1c[nH]c2ccccc12)NC(=O)C12CC3CC(CC(C3)C1)C2`, the pIC50 is 5.36 in [1] and 6.31 in [2].

For `N#C[C@H](N[C@@H]1CCCN2C(=O)N(Cc3ccccc3)C(=O)C[C@H]12)[C@H](Cc1c[nH]c2ccccc12)NC(=O)OCc1ccccc1`, the results for the pIC50 in [1] and in experiment [2] were less than 5.00 and less than 6.00, respectively.

Compound `CC(C)(C)OC(=O)N1Cc2[nH]c3ccccc3c2CC1C(=O)N[C@@H]1CCCN2C(=O)N(Cc3ccccc3)C(=O)C[C@H]12` (stereo not given in full) showed a pIC50 in experiment [1] of less than 5.00.
